Measurements as given in the M2OR odorant receptor database.

Columns and labels:
Details in all cases: stereoisomer not certain
OR13H1 (Homo sapiens) = biological target: T1, OR13H1 (Homo sapiens) (UniProt Q8NG92)
T1 sequence (whole entry): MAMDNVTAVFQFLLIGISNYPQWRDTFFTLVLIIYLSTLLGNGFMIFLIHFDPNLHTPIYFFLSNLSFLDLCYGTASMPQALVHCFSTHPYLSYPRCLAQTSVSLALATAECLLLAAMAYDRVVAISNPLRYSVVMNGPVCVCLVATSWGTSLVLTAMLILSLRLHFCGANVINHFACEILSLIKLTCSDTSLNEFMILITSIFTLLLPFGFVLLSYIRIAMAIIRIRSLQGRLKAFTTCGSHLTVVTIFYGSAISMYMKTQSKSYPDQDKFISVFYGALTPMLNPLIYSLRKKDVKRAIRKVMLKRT
How it was run: (§1)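 Transient luciferase assays in mammalian cell lines were common, though methods varied by source. The values come from published papers and their supplementary material, with extra details from the original authors when needed. Responsive refers to a measured signal the original authors judged statistically different from baseline, and non-responsive (inactive) to the remainder.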

OR13J1 (Homo sapiens) = biological target: T2, OR13J1 (Homo sapiens) (UniProt Q8NGT2)
T2 sequence (whole entry): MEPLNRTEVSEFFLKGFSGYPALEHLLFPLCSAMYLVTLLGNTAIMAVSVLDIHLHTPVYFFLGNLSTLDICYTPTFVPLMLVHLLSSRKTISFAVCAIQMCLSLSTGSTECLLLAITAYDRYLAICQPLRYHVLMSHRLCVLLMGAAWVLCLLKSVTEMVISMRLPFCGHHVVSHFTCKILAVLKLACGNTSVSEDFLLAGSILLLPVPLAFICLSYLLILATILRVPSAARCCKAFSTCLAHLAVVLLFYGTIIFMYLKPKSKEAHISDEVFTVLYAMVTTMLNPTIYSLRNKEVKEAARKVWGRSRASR
How it was run: as §1

OR14A16 (Homo sapiens) = biological target: T3, OR14A16 (Homo sapiens) (UniProt Q8NHC5)
T3 sequence (whole entry): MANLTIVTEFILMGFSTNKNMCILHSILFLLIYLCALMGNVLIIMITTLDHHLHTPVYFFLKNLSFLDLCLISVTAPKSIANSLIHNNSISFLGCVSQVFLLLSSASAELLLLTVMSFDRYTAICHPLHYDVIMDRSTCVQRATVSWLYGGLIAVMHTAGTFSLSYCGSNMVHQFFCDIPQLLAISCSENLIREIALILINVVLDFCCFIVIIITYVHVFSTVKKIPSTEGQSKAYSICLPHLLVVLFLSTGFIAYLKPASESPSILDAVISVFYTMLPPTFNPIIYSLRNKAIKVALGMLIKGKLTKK
How it was run: as §1

OR14A2 (Homo sapiens) = biological target: T4, OR14A2 (Homo sapiens) (UniProt Q96R54)
T4 sequence (whole entry): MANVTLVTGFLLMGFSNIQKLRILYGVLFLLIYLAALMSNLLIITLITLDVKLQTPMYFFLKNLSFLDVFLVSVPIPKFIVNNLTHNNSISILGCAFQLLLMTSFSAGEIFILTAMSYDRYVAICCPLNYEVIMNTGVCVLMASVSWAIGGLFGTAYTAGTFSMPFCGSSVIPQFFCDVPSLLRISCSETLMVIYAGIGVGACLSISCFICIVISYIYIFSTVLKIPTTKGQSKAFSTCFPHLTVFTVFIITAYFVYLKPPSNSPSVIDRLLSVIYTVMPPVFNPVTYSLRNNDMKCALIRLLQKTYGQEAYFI
How it was run: as §1

OR14C36 (Homo sapiens) = biological target: T5, OR14C36 (Homo sapiens) (UniProt Q8NHC7)
T5 sequence (whole entry): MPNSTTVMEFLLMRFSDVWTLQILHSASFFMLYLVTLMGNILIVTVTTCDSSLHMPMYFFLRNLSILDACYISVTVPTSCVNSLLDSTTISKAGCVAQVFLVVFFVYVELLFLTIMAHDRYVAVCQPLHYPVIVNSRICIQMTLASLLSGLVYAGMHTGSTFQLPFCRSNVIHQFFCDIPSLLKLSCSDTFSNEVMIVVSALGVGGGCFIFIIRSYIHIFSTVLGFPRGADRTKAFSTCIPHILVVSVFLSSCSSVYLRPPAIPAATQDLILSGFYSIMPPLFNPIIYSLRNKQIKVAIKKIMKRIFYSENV
How it was run: as §1

OR14I1 (Homo sapiens) = biological target: T6, OR14I1 (Homo sapiens) (UniProt A6ND48)
T6 sequence (whole entry): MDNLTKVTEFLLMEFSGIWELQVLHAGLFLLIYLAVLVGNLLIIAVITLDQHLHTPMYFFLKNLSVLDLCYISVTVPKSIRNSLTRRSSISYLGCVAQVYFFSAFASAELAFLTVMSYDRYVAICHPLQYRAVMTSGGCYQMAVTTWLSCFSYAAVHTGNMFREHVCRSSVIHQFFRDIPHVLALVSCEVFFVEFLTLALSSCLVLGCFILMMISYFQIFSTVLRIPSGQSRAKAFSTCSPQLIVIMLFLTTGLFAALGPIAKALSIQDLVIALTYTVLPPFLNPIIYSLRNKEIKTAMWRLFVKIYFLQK
How it was run: as §1

OR14J1 (Homo sapiens) = biological target: T7, OR14J1 (Homo sapiens) (UniProt Q9UGF5)
T7 sequence (whole entry): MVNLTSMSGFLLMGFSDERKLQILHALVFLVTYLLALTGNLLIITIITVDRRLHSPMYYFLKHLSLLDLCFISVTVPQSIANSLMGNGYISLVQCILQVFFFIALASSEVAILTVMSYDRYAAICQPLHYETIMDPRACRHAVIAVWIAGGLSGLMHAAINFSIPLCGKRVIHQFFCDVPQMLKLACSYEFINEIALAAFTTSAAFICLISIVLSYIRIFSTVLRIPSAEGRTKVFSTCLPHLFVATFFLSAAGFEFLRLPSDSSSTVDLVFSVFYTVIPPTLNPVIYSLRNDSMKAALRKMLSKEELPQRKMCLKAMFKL
How it was run: as §1

OR14K1 (Homo sapiens) = biological target: T8, OR14K1 (Homo sapiens) (UniProt Q8NGZ2)
T8 sequence (whole entry): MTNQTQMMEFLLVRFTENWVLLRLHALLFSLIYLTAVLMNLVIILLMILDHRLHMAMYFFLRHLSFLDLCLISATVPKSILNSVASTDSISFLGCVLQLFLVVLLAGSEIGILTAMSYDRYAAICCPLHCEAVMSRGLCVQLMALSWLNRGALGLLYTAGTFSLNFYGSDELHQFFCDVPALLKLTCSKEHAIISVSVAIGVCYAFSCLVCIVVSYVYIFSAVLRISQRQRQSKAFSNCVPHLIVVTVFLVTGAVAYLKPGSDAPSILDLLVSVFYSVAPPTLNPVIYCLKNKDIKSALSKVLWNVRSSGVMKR
How it was run: as §1

OR1A1 (Homo sapiens) = biological target: T9, OR1A1 (Homo sapiens) (UniProt Q9P1Q5)
T9 sequence (whole entry): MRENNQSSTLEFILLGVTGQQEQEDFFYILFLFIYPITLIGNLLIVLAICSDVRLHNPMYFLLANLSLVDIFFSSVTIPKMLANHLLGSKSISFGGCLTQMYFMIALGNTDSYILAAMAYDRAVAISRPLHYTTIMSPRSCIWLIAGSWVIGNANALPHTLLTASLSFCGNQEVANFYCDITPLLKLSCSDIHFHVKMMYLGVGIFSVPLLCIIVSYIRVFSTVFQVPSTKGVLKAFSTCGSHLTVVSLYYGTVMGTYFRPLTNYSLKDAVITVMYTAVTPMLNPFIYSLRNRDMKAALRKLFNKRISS
How it was run: as §1

Measured: odorant receptor agonist call;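 also: active if original authors judged signal statistically different from baseline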

CCC1OC(C)=C(O)C1=O (centres undefined)
inactive: all assays above
